Measurements from different studies.
Target: Receptor-interacting serine/threonine-protein kinase 4 (RIPK4, Homo sapiens, UniProt P57078)
Sequence (P57078 1-832, as in one of the studies): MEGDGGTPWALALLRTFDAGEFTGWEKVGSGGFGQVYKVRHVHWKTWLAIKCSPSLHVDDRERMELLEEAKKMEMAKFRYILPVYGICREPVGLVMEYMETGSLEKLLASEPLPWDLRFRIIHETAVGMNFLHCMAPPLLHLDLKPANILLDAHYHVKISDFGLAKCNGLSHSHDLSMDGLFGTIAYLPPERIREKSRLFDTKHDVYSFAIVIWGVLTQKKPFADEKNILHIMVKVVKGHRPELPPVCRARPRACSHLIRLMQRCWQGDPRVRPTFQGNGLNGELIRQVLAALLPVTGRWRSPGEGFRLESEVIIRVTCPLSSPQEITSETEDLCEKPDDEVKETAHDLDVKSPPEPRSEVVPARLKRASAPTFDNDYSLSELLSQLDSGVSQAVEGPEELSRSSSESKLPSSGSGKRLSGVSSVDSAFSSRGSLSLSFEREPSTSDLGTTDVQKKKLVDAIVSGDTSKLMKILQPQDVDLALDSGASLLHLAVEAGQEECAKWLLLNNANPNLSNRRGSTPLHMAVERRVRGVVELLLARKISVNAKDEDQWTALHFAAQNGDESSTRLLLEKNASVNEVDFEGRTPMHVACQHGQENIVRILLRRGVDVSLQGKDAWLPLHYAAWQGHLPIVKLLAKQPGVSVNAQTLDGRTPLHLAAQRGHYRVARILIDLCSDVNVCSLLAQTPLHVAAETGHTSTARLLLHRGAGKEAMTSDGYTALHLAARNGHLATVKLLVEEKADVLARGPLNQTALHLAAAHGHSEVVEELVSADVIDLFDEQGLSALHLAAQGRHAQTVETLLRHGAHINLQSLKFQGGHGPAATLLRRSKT

SMILES | read-out | technique | tested at | remaining binding [%]
O=C(NCCCN1CCOCC1)c1ccc(Nc2nccc(-c3cc4ccccc4s3)n2)cc1 | binding | competition with immobilised ligand | 1 µM | 47
N[C@@H]1CCN(c2nccc(-c3cnn4ncccc34)n2)C1 | binding | – | 1 µM | 100
CC(=O)c1c(NS(C)(=O)=O)c2cc(-c3ccc(Cl)cc3)c(-c3ccc(Cl)cc3Cl)nc2n(C)c1=O | cell-free assay | competition with immobilised ligand | 1 µM | 61
c1cncc(-c2cccc(Nc3nccc(NC4CCCCC4)n3)c2)c1 | binding | competition with immobilised ligand | 10 µM | 53
C[C@@H](c1ccc(-n2cnc3c(N)ncnc32)cc1)N1CCc2nn(C)c(Cc3ccccc3)c2C1=O | binding | competition with immobilised ligand | 0.1 µM | 40
O=S(=O)(NC1CCC(c2cc(F)ccc2F)(S(=O)(=O)c2ccc(Cl)cc2)CC1)C(F)(F)F (stereo not drawn) | cell-free assay | competition with immobilised ligand | 1 µM | 91
F[C@@H]1CCN(c2nccc(-c3cnn4ncccc34)n2)C1 | binding | – | 1 µM | 100
CCN1CCN(Cc2ccc(C(=O)Nc3ccc(C)c(Oc4ccc5c(c4)CC(=O)N5)c3)cc2C(F)(F)F)CC1 | binding | competition with immobilised ligand | 1 µM | 100
C[C@H]1CCN(c2nccc(-c3cnn4ncccc34)n2)C1 | binding | – | 1 µM | 81
COc1cc(-c2cn(C3CCc4ccccc4N(CC(F)(F)F)C3=O)nn2)ccc1-n1ccc(C)n1 (stereo not drawn) | cell-free assay | competition with immobilised ligand | 1 µM | 52
O=C(c1ccc(Nc2nccc(-c3cc4ccccc4s3)n2)cc1)N1CCC(N2CCCC2)CC1 | binding | competition with immobilised ligand | 1 µM | 30
CN(c1nccc(-c2cnn3ncccc23)n1)C1CC1 | binding | – | 1 µM | 100
CS(=O)(=O)N1CCCC(NC(=O)[C@H](CCC2CCCCC2)NC(=O)c2ccc(CNC(=O)c3cnc4ccccn34)cc2)C1 (stereo partly drawn) | cell-free assay | competition with immobilised ligand | 0.1 µM | 92
Cc1cnn2ncc(-c3ccnc(N(C)C)n3)c2c1 | binding | – | 1 µM | 80
COc1ncc2cc3ccccc3nc2c1C#N | cell-free assay | competition with immobilised ligand | 5 µM | 100
CN(c1ccnc(CNc2nc(Nc3ccc4c(c3)CC(=O)N4)ncc2C(F)(F)F)n1)S(C)(=O)=O | cell-free assay | competition with immobilised ligand | 1 µM | 6
CN(C)c1nccc(-c2cnn3ncccc23)n1 | binding | – | 1 µM | 97
O=C(NCC1CCOCC1)c1n[nH]cc1NC(=O)c1c(F)cccc1F | binding | competition with immobilised ligand | 1 µM | 70
O=C(c1ccc(Nc2ncc(Cl)c(-c3ccc(Cl)s3)n2)cc1)N1CCC(N2CCCC2)CC1 | binding | competition with immobilised ligand | 1 µM | 8
O=C(NCCCC1CCCCC1)c1ccc(CNC(=O)c2cnn(-c3ccccc3)c2C(F)(F)F)cc1 | cell-free assay | competition with immobilised ligand | 0.1 µM | 58
COc1cnc(Nc2cccc(S(N)(=O)=O)c2)nc1N1CCN(c2ccccc2)C(=O)C1 | binding | competition with immobilised ligand | 1 µM | 86
